A selection: hits, their analogues and other compounds. The true share with any hit is near 1.4%.
CCR6 antag = CCR6 receptor antagonists, primary screen, cell-based, CHO-K1, luminescence, beta-arrestin, uHTS; C-C chemokine receptor type 6 (Homo sapiens), P51684; CHO-K1 CCR6 PathHunter beta-arrestin, CCL20-stimulated; inhibition, % at 20 µM; hit rate 0.49% among 340,000; AID 493098, 2011;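 active = compounds whose inhibition of the agonist-driven luminescence signal at 20 µM reaches about 50%, limit read from the data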;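 note: cells stimulated with CCL20 at 14 nM final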
Target sequence (P51684 whole entry, looked up): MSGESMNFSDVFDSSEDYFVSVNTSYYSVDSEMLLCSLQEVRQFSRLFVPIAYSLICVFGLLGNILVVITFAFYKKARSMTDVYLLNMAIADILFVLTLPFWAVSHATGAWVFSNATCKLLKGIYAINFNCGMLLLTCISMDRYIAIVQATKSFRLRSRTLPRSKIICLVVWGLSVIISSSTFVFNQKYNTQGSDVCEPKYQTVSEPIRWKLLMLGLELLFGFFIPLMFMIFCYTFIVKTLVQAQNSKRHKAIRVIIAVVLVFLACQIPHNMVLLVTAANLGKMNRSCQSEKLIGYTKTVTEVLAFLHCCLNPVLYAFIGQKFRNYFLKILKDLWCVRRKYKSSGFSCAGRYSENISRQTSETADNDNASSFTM
CXCR6 inh = CXCR6 receptor inhibitors, primary screen, cell-based, beta-arrestin, luminescence, CHO-K1 PathHunter, 1536-well. hit rate 0.36% among 360,000. C-X-C chemokine receptor type 6 (Homo sapiens), O00574. inhibition, % at 20 µM; in the data active = inhibition above about 34%, passing the limit was not always enough;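 note: antagonist mode with CXCL16 agonist at 10 nM final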
A3A deaminase = APOBEC3A ssDNA deaminase inhibitors, primary screen, selectivity assay for APOBEC3G inhibitor project, biochemical, FAM/TAMRA oligo cleavage fluorescence. hit rate 0.41% among 330,000. recombinant A3A, FAM/TAMRA ssDNA deamination fluorescence. inhibition, % at 20 µM. DNA dC->dU-editing enzyme APOBEC-3A (Homo sapiens), P31941;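 active = at least 40% inhibition at 20 µM here, with at most 30% in a related deaminase screen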
Target sequence (P31941 whole entry, looked up): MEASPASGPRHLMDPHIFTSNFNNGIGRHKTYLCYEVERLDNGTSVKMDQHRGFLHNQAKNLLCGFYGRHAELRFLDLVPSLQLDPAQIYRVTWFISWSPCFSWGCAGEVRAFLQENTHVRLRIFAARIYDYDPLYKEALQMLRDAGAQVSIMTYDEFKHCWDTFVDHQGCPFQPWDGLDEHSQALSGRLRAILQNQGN
APJ antag = antagonists of human apelin receptor APJ, primary screen, CHO-K1 cells, beta-arrestin complementation, luminescence. P35414. inhibition, % at 20 µM. hit rate 0.32% among 330,000. AID 2521, 2010;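 active = inhibition above about 40% at 20 µM, limit read from the data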;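 note: cells challenged with 10 nM apelin-13 agonist together with compound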
APJ ag = agonists of human apelin receptor APJ, primary screen, CHO-K1 cells, PathHunter beta-arrestin, luminescence; 0% DMSO wells, 100% apelin; activation, % at 20 µM; hit rate 0.11% among 330,000; AID 2520, 2010;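 active = activation more than six SD over the plate average, tested at 20 µM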
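assay system = CHO-K1 APJ beta-arrestin complementation cell line | input = cell density 1000 per well | dosing = compound 20 µM once, DMSO 1% | timing = compound 90 min 25 °C, reagent 1 h | measured by = luminescence from split beta-galactosidase complementation, Galacton Star/Emerald II substrate | read-out basis = APJ agonist activity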
APOBEC3G inh = APOBEC3G DNA deaminase inhibitors, primary screen, biochemical, fluorescence, single-stranded DNA substrate, uHTS; AID 493012, 2011; inhibition, % at 20 µM; hit rate 0.28% among 330,000; DNA dC->dU-editing enzyme APOBEC-3G (Homo sapiens), Q9HC16; recombinant A3G, ssDNA deamination FAM/TAMRA fluorescence;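 active = inhibition of at least 40% at 20 µM, with no more than 30% in the related APOBEC3A deaminase screen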
CXCR6 confirm = CXCR6 receptor antagonists, confirmation, cell-based, single concentration, beta-arrestin, luminescence; shares compounds with CXCR6 inh; CHO-K1 CXCR6 PathHunter beta-arrestin; inhibition, % at 20 µM; hit rate 65% among 700;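 active = mean inhibition over four retests above 40%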;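 note: receptor stimulated with 10 nM CXCL16 agonist; beta-galactosidase fragment complementation upon beta-arrestin recruitment to receptor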
A number is an active result; 0 = inactive; - = no result given.

SMILES	CCR6 antag	CXCR6 inh	A3A deaminase	APJ antag	APJ ag	APOBEC3G inh	CXCR6 confirm
Cc1cccc(NC(=O)CCC(=O)N/N=C/c2ccco2)c1	0	78	0	0	0	0	0
COc1ccc(OC)c(C2C(C(C)=O)=C(C)Nc3ncnn32)c1 (stereo unspecified)	0	0	0	0	0	0	-
C[C@H](CO)N1C[C@H](C)[C@H](CN(C)C(=O)Nc2ccc(F)cc2)OCc2ccccc2-c2c(n(C)c3ccccc23)C1=O	-	41	-	-	-	-	0
O=C(C#Cc1ccccc1)c1ccccc1	-	71	-	-	-	-	72
Cc1ccc(C(=O)NC(=S)Nc2ccc(NC(=O)c3cccs3)cc2)cc1[N+](=O)[O-]	50	28	0	0	0	0	0
C=C(C)COc1ccc(-c2ncncc2-c2ccccc2)c(O)c1	0	0	0	0	0	0	-
O=C(/C=C/c1cccc([N+](=O)[O-])c1)c1ccc([N+](=O)[O-])o1	105	95	-	-	-	-	98
COC(=O)CN1C(=O)[C@H]2[C@@H](c3ccc(C)o3)N3C(=O)CN(Cc4ccccn4)C(=O)[C@@]3(C)[C@H]2C1=O	0	104	0	0	0	0	0
COc1ccc(CCNC(=O)COC(=O)Cc2ccc(OC)cc2)cc1	0	63	0	0	0	0	0
O=C(c1ccc(Cl)nc1)c1cccs1	0	-	0	0	0	0	-
Cc1cccc(C(=O)NCC(=O)N2CCCC2)c1	0	40	0	0	0	0	0
CN(C(=O)COC(=O)C1=COCCO1)c1c(N)n(Cc2ccccc2)c(=O)[nH]c1=O	0	0	0	0	0	0	-
C/C(=N\NC(=S)NCCc1ccccc1)c1ccc(Cl)cc1Cl	-	54	0	0	0	0	54
Cc1c(N=Nc2ccc(O)cc2)c(=O)n(-c2ccccc2)n1C	0	0	0	0	0	0	-
Cn1nc([N+](=O)[O-])nc1Sc1cccc2cccnc12	0	44	0	0	0	0	41
O=C1C=CC2(C=C1)O[C@H](Cc1ccccc1)[C@@H](Cc1ccccc1)O2	94	76	-	-	-	-	71
CCCCc1ccc(-n2nnnc2SCC(=O)Nc2cc(OC)c([N+](=O)[O-])cc2C)cc1	0	75	0	0	0	0	0
CC(=O)Nc1ccc(Sc2ccc([N+](=O)[O-])o2)cc1	57	52	-	-	-	-	60
NC(=O)c1sc2nc3c(c(-c4ccco4)c2c1N)CCC3	0	0	0	0	0	0	-
CS(=O)(=O)c1ccc(C(=O)OCC(=O)N2CCN(CCC3CCCCC3)CC2)cc1[N+](=O)[O-]	-	54	-	-	-	-	71
Cc1ccc(/C=C2\C(=O)ON=C2c2ccccc2)o1	0	0	0	0	0	0	-
CCC(=O)OCCNc1cc(Sc2nccn2C)c2nonc2c1[N+](=O)[O-]	112	102	-	-	-	-	104
C=CCN(CC=C)C(=S)NC(=O)c1ccc(C)c(Br)c1	0	49	0	0	0	0	54
Cc1ccccc1N(CC(=O)NCC1CCCO1)C(=O)C1(C)CC(=O)N=C2C=CC=CN21 (stereo unspecified)	0	47	0	0	0	0	0
COc1ccc(C[C@@H]2OC3(C=CC(=O)C=C3)O[C@H]2Cc2ccc(OC)cc2)cc1	107	83	-	-	-	-	84
SMILES	CCR6 antag	CXCR6 inh	A3A deaminase	APJ antag	APJ ag	APOBEC3G inh	CXCR6 confirm
COc1cccc(OC)c1C(=O)Nc1ccc(S(=O)(=O)N2CCCCC2)cc1	0	0	0	0	0	0	-
CC1CCCN(CCCNC(=O)c2cn(C)c3ccc(S(=O)(=O)N(C)C4CCCCC4)cc3c2=O)C1 (stereo unspecified)	0	0	0	0	0	0	-
O=C1NC(=Nc2ccccc2Cl)S/C1=C\c1cc([N+](=O)[O-])ccc1O	0	0	0	0	0	0	-
CC1CCCN(C(=O)c2ccc(Br)c(S(=O)(=O)N3CCOCC3)c2)C1 (stereo unspecified)	0	0	0	0	0	0	-
Cc1ccc(NC(=S)NNC(=S)NNc2ccccc2)cc1C	-	40	-	-	-	-	0
Cc1cc(Cl)n2c(nc3cc(F)c(F)cc32)c1C#N	0	44	-	-	-	-	53
O=C(NCCO)/C(=C/c1cccc([N+](=O)[O-])c1)NC(=O)c1ccco1	0	0	0	0	0	0	-
CCC(=O)OCCNc1cc(SCCC(=O)OC)c2nonc2c1[N+](=O)[O-]	64	58	0	0	0	0	59
NC(N)=N/N=C(\N=Nc1ccccc1)c1cccc2cccnc12	0	0	-	-	-	-	-
COc1ccc(CN2C(=O)C(CC(=O)NCc3ccco3)CC(C(=O)N(C(C)C)C(C)C)=C2C)cc1 (stereo unspecified)	-	0	-	-	-	-	-
O=C(COc1ccc2c3c(c(=O)oc2c1)CCCC3)NCCCn1ccnc1	0	0	0	0	0	0	-
O=C(CSc1nccn1-c1ncc(C(F)(F)F)cc1Cl)c1ccc(Br)cc1	74	80	0	0	0	0	0
CNC[C@@H](CC1CCCCC1)NC[C@H](CC(C)C)NCCc1cccc(C(F)(F)F)c1	0	42	0	0	0	0	0
CS(=O)(=O)c1ccc(C(=O)OCc2nnc(-c3ccccc3)o2)cc1[N+](=O)[O-]	62	64	-	-	-	-	76
O=[N+]([O-])c1ccc(N2CCOCC2)cc1O	0	0	0	0	0	0	-
Nc1cccc2c1C(=O)N(C(=O)/C=C/c1cccc(F)c1)C2=O	53	50	0	0	0	0	45
C=CCN(CC=C)C(=S)NC(=O)c1ccc(-c2ccccc2)cc1	-	53	0	0	0	0	73
O=S(=O)(NC(=S)c1ccccc1)c1ccc(F)cc1	0	76	0	0	0	0	0
COc1ccc(C)cc1N1CC(C(=O)Nc2cccc(C(=O)NC3CC3)c2)CC1=O (stereo unspecified)	-	0	-	-	-	-	-
C/C(=N\NC(=O)C(O)c1ccccc1)c1cccnc1 (stereo unspecified)	0	0	0	0	0	0	-
NC(=O)c1ccc(N2CCN(S(=O)(=O)c3ccccc3)CC2)c([N+](=O)[O-])c1	0	0	0	0	0	0	-
Cc1cc(-c2ccc(C(C)C)c(S(=O)(=O)Nc3ccccn3)c2)on1	0	0	0	0	0	0	-
O=Cc1s/c(=N\S(=O)(=O)c2ccccc2)n(CCCCl)c1Cl	105	98	-	-	-	-	104

Screening data (PubChem)
